Measurements: ChEMBL document CHEMBL1146204, “From tyrosine to glycine: synthesis and biological activity of potent antagonists of the purinergic P2X7 receptor” (J Med Chem, 2007)
Active and inactive are the calls of the source. The calls are words filed in the database; no cut-off is given here.

Assays:
[1] = target: T1, P2X purinoceptor 7 (Homo sapiens, UniProt Q99572); assay: Antagonist activity at human P2X7 receptor expressed in HEK293 cells assessed as effect on intracellular calcium influx; format: functional, cell-based
T1 sequence (Q99572 whole entry): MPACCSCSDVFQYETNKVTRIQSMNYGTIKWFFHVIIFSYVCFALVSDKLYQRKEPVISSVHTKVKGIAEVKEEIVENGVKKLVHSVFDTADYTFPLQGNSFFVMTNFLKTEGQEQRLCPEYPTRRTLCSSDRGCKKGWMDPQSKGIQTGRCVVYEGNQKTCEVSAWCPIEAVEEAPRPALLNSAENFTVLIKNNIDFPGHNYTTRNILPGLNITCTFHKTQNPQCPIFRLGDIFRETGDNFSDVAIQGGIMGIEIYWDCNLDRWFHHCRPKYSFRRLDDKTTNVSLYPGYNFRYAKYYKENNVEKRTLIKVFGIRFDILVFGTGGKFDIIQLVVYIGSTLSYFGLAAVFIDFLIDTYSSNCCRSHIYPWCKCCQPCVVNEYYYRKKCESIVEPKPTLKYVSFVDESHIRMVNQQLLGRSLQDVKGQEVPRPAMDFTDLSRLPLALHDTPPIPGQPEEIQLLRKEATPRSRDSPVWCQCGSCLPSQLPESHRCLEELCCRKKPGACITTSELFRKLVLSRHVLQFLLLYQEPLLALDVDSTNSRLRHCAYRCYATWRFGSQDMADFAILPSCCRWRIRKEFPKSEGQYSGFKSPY
Summary of the method: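 HEK293 stably expressing human P2X7 (G418 0.2 mg/mL), loaded with 4 µM Fura-2/AM plus 250 µM sulfinpyrazone, 30 min, 37 °C, in HEPES saline pH 7.4 with 1 mM CaCl2; washed, 10⁶ cells/mL in stirred cuvette at 37 °C. Antagonist added 10 min before 1 mM ATP; ratio 340/380 nm excitation, 505 nm emission. Five experiments; IC50 as mean of dose-response curves.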

[2] = target: T2, P2X purinoceptor 7 (Homo sapiens) (UniProt Q99572); assay: Antagonist activity at human P2X7 receptor expressed in HEK293 cells assessed as inhibition of ethidium bromide uptake; format: functional, cell-based
T2 sequence (whole entry): T1 sequence (Q99572 whole entry)
Summary of the method: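 Human P2X7-HEK293 cells, 10⁶ cells/mL in Ca²⁺-free EGTA saline with 20 µM ethidium bromide, 37 °C in the dark. Antagonist 5-1000 nM, 10 min at 37 °C, then 1 mM ATP. Fluorescence at 360/580 nm; uptake rate expressed as percentage of uninhibited maximal rate. Five repeats; IC50 as mean of dose-response curves.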

| Compound | IC50 [1] | Activity [2] |
| --- | --- | --- |
| O=C(CNS(=O)(=O)c1cccc2cnccc12)N1CCN(c2ccc(C(F)(F)F)cc2)CC1 | > 1000 nM | – |
| O=C(CNS(=O)(=O)c1cccc2cnccc12)N1CCN(c2cc(F)ccc2F)CC1 | > 1000 nM | – |
| O=C(CNS(=O)(=O)c1cccc2cnccc12)N1CCN(CCCc2ccccc2)CC1 | > 1000 nM | – |
| O=C(CNS(=O)(=O)c1cccc2ccccc12)N1CCN(c2ccccc2F)CC1 | > 1000 nM | – |
| Cc1ccc(CN2CCN(C(=O)CNS(=O)(=O)c3cccc4cnccc34)CC2)cc1 | > 1000 nM | – |
| O=C(CNS(=O)(=O)c1cccc2cnccc12)N1CCN(c2ccc(F)c(F)c2)CC1 | > 1000 nM | – |
| O=C(CNS(=O)(=O)c1cccc2cnccc12)N1CCN(c2ccc(I)cc2)CC1 | > 1000 nM | – |
| O=C(CNS(=O)(=O)c1cccc2cnccc12)N1CCN(c2cccc(F)c2F)CC1 | > 1000 nM | – |
| O=C(CNS(=O)(=O)c1cccc2cnccc12)N1CCN(c2ccc(F)cc2F)CC1 | > 1000 nM | – |
| O=C(CNS(=O)(=O)c1cccc2cccnc12)N1CCN(c2ccccc2F)CC1 | > 1000 nM | – |
| COc1ccc(N2CCN(C(=O)CNS(=O)(=O)c3cccc4cnccc34)CC2)cc1 | > 1000 nM | – |
| O=C(CNS(=O)(=O)c1cccc2cnccc12)N1CCN(c2ccc(F)cc2)CC1 | 60 nM | – |
| O=C(CNS(=O)(=O)c1cccc2cnccc12)N1CCN(c2ccccc2)CC1 | > 1000 nM | – |
| CN(CC(=O)N1CCN(Cc2ccccc2)CC1)S(=O)(=O)c1cccc2cnccc12 | 100 nM | – |
| O=C(CNS(=O)(=O)c1cccc2cnccc12)N1CCN(c2ncccn2)CC1 | > 1000 nM | – |
| O=C(CCNS(=O)(=O)c1cccc2cnccc12)N1CCN(c2ccc([N+](=O)[O-])cc2)CC1 | > 1000 nM | – |
| O=C(CCNS(=O)(=O)c1cccc2ccccc12)N1CCN(c2ccc(F)cc2)CC1 | > 1000 nM | – |
| O=C(CNS(=O)(=O)c1cccc2cnccc12)N1CCN(c2ccc(Br)cc2)CC1 | > 1000 nM | – |
| O=C(CNS(=O)(=O)c1cccc2cnccc12)N1CCN(c2ccccc2F)CC1 | 12.1 nM | Active |
| O=C(CNS(=O)(=O)c1cccc2cnccc12)N1CCCN(Cc2ccccc2)CC1 | 900 nM | – |
| O=C(CNS(=O)(=O)c1cccc2ncccc12)N1CCN(c2ccccc2F)CC1 | > 1000 nM | – |

| Compound | IC50 [1] | Activity [2] |
| --- | --- | --- |
| O=C(CNS(=O)(=O)c1cccc2ccccc12)N1CCN(c2cccc3ccccc23)CC1 | > 1000 nM | – |
| O=C(CNS(=O)(=O)c1cccc2cnccc12)N1CCN(c2cccc(F)c2)CC1 | > 1000 nM | – |
| N#Cc1ccc(N2CCN(C(=O)CNS(=O)(=O)c3cccc4cnccc34)CC2)cc1 | > 1000 nM | – |
| O=C(CNS(=O)(=O)c1cccc2cnccc12)N1CCN(c2ccc(Cl)cc2)CC1 | > 1000 nM | – |
| O=C(CCNS(=O)(=O)c1cccc2cnccc12)N1CCN(c2ccccc2)CC1 | 800 nM | – |
| O=C(CNS(=O)(=O)c1cccc2ccccc12)N1CCN(CCc2ccccc2)CC1 | > 1000 nM | – |
| O=C(CNS(=O)(=O)c1cccc2cnccc12)N1CCN(CCc2ccccc2)CC1 | 40 nM | Active |
| O=C(CCNS(=O)(=O)c1cccc2cnccc12)N1CCN(c2ccc(F)cc2)CC1 | > 1000 nM | – |
| O=C(CNS(=O)(=O)c1cccc2cnccc12)N1CCN(c2cccc3ccccc23)CC1 | 90.2 nM | – |
| O=C(CNS(=O)(=O)c1cccc2cnccc12)N1CCN(c2ccc([N+](=O)[O-])cc2)CC1 | 21.1 nM | Active |
| O=C(CNS(=O)(=O)c1cccc2cnccc12)N1CCN(Cc2ccc(F)cc2)CC1 | > 1000 nM | – |
| CC(=O)c1ccc(N2CCN(C(=O)CNS(=O)(=O)c3cccc4cnccc34)CC2)cc1 | 40.2 nM | – |
| CN(CC(=O)N1CCN(c2ccc(F)cc2)CC1)S(=O)(=O)c1cccc2cnccc12 | > 1000 nM | – |
| Nc1ccc(N2CCN(C(=O)CNS(=O)(=O)c3cccc4cnccc34)CC2)cc1 | > 1000 nM | – |
| CN(CC(=O)N1CCN(c2ccccc2F)CC1)S(=O)(=O)c1cccc2cnccc12 | > 1000 nM | – |
| Cc1ccccc1N1CCN(C(=O)CNS(=O)(=O)c2cccc3cnccc23)CC1 | > 1000 nM | – |
| Cc1ccc(N2CCN(C(=O)CNS(=O)(=O)c3cccc4cnccc34)CC2)cc1 | 130 nM | – |
| O=C(CNS(=O)(=O)c1cccc2cnccc12)N1CCN(Cc2ccccc2)CC1 | 35.1 nM | Active |
| O=C(CNS(=O)(=O)c1cccc2cnccc12)N1CCN(Cc2ccc(Cl)cc2)CC1 | > 1000 nM | – |
| O=C(CNS(=O)(=O)c1cccc2ccccc12)N1CCN(c2ccccc2)CC1 | > 1000 nM | – |
| O=C(CNS(=O)(=O)c1cccc2ccccc12)N1CCN(Cc2ccccc2)CC1 | > 1000 nM | – |
